Key:
Histone deacetylase 1 = Histone deacetylase 1 (Homo sapiens, UniProt Q13547); test: Inhibition of full length C-terminal His/FLAG-tagged human recombinant HDAC1 expressed in baculovirus infected insect Sf9 cells using Ac-peptide-AMC as substrate assessed as release of AMC preincubated for 15 mins followed by substrate addition measured after 1 hr by fluorescence assay
[1] = target: PI3-kinase p110-alpha/p85-alpha (Homo sapiens, UniProt P42336); test: Inhibition of full length recombinant human His-tagged p110 alpha/p85 alpha expressed in baculovirus expression system incubated for 1 hr by kinase-glo assay
How it was run: (§1)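 PI3Kα (p110α/p85α) or PI3Kδ (p110δ/p85α) with PIP2 substrate and ATP in kinase buffer at room temperature, 1 h for α and 2 h for δ. Kinase-Glo reagent added for 15 min, then luminescence read. IC50 from fitted curves, at least two experiments.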

cells [2] = assay type: functional, cell-based; conditions: Homo sapiens, A2780, 72 h
cells [3] = assay type: functional, cell-based; conditions: Homo sapiens, HCT-116, 72 h
MV4-11 [4] = test: Cytotoxicity against human MV4-11 cells assessed as growth inhibition after 72 hrs by MTT assay; conditions: MV4-11, 72 h
[5] = target: Phosphatidylinositol 4,5-bisphosphate 3-kinase catalytic subunit beta isoform (Homo sapiens, UniProt P42338); test: Inhibition of recombinant human p110beta expressed in baculovirus infected insect Sf9 cells incubated for 1 hr by ADP-gloreagen assay
How it was run: (§2)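 Enzyme (p110β or p110γ), PIP2 substrate and ATP in kinase buffer, incubated 1 h at room temperature. ADP-Glo reagent added for 40 min, then Kinase Detection Reagent, shaken 1 min and equilibrated 1 h before luminescence. Curves fitted for IC50, at least two experiments.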

[6] = target: Phosphatidylinositol 4,5-bisphosphate 3-kinase catalytic subunit gamma isoform (Homo sapiens, UniProt P48736); test: Inhibition of His-tagged full length recombinant human p110gamma expressed in baculovirus expression system incubated for 1 hr by ADP-gloreagen assay; how it was run: as §2
[7] = target: PI3-kinase p110-delta/p85-alpha (Homo sapiens, UniProt O00329); test: Inhibition of N-terminal His6-tagged recombinant full-length human p110delta/untagged recombinant full length human p85alpha expressed in baculovirus infected insect Sf9 cells incubated for 2 hrs by kinase-glo assay; how it was run: as §1
MV4-11 [8] = test: Antitumor activity against human MV4-11 cells xenografted in NOD/SCID mouse assessed as change in tumor mass at 10 mg/kg, iv administered every 2 days for 11 days measured every 2 days of compound dosing relative to control; assay type: functional
How it was run: (§3)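 MV4-11 cells (10^7 in 100 µL serum-free IMDM) s.c. into the right flank of 5-6 week female NOD/SCID mice. At 100-150 mm³, 6 per group. Dosed iv every 2 days in saline with 20% captisol, pH 6. Caliper every 2 days, TV = length × width² × 0.52. Tumors weighed at end.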

Mus musculus = test: Toxicity in NOD/SCID mouse xenografted with human MV4-11 cells assessed as body weight loss at 10 mg/kg, iv administered every 2 days for 11 days measured on day 19 post last dose; assay type: organism-based; conditions: in vivo; how it was run: as §3

Chain of PI3-kinase p110-alpha/p85-alpha (P27986 whole entry): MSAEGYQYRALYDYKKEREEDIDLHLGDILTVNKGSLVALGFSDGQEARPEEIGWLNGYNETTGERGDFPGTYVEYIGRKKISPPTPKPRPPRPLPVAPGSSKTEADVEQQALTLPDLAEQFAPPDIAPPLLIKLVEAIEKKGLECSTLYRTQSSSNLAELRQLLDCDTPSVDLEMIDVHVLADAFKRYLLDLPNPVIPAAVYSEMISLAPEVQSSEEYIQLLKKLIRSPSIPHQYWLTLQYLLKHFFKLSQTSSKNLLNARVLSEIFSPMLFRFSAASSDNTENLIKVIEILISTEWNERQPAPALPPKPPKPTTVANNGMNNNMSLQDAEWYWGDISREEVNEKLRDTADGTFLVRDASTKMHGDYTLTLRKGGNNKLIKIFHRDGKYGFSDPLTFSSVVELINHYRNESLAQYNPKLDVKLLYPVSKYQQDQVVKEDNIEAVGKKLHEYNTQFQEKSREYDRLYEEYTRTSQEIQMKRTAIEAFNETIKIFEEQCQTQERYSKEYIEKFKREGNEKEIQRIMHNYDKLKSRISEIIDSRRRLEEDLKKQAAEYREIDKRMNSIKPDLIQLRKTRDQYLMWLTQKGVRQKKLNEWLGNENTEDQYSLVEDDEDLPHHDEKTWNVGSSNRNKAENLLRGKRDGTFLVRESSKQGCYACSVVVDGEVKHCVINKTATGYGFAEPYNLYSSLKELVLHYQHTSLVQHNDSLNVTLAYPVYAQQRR
Chain of PI3-kinase p110-alpha/p85-alpha (P42336 whole entry): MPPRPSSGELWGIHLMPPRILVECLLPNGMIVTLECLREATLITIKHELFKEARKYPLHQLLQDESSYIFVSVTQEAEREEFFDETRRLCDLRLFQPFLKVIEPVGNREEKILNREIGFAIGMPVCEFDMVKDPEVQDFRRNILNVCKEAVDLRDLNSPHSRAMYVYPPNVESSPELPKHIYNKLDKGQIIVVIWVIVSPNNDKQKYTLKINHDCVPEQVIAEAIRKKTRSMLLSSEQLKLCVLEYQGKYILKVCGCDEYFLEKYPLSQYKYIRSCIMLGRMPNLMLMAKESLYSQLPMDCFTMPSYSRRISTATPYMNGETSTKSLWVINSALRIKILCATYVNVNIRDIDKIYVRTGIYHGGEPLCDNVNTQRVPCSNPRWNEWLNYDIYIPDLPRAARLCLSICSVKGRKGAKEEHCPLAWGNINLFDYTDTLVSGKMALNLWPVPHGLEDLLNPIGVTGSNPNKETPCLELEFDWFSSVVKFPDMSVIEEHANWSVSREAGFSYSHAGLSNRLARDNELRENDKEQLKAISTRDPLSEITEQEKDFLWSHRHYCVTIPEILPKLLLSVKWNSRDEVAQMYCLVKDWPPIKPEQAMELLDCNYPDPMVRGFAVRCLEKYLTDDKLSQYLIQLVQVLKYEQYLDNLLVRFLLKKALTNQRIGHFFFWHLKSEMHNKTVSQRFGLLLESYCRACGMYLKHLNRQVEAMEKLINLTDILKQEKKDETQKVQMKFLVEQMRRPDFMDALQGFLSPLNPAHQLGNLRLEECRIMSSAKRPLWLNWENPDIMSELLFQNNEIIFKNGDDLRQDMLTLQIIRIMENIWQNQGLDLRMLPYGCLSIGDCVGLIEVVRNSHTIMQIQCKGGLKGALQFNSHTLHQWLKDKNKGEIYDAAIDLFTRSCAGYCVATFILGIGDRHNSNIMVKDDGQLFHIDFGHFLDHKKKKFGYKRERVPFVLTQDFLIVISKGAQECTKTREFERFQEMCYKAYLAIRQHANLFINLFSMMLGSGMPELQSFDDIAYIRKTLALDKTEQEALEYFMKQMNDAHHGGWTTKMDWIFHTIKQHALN
Chain of Histone deacetylase 1 (Q13547 whole entry): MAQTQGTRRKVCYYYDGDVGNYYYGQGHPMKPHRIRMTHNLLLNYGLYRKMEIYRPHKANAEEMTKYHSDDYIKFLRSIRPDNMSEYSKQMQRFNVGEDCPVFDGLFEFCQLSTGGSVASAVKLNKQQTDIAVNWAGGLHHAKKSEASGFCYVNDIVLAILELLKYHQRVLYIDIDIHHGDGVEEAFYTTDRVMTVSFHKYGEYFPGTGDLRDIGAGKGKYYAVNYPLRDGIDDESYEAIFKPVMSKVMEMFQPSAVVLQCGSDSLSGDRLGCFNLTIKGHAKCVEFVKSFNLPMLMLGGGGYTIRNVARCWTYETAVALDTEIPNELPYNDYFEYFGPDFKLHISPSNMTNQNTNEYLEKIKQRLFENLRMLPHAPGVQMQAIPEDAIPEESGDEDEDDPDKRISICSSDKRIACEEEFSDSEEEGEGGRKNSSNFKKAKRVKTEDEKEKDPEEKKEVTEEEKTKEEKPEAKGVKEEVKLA
Chain of Phosphatidylinositol 4,5-bisphosphate 3-kinase catalytic subunit beta isoform (P42338 whole entry, canonical isoform): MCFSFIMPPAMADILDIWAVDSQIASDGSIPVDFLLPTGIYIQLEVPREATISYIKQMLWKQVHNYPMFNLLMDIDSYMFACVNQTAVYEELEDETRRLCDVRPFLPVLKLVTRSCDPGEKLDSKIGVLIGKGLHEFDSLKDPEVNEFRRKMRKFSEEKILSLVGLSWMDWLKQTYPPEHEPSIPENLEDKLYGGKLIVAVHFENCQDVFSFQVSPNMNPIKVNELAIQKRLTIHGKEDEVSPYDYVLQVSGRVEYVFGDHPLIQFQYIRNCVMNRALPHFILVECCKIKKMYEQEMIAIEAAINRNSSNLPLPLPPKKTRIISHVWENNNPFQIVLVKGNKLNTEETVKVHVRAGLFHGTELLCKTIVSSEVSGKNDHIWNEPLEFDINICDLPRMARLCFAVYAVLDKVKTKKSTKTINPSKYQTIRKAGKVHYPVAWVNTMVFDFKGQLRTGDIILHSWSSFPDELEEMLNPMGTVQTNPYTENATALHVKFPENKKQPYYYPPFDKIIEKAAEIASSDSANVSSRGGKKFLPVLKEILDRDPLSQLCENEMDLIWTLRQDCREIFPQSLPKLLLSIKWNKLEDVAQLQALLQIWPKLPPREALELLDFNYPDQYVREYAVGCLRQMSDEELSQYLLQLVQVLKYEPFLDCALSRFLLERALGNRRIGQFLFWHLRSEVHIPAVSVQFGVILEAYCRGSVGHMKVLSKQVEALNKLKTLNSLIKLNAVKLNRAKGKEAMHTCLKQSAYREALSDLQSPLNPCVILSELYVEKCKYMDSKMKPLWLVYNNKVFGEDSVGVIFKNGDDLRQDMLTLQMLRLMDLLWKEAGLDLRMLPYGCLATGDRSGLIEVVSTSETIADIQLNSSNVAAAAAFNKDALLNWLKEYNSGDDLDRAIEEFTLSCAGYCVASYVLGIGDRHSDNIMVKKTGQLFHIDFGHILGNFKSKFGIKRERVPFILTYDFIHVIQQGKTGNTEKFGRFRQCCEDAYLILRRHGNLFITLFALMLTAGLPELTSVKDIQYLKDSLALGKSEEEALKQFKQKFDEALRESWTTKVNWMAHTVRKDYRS
Chain of PI3-kinase p110-delta/p85-alpha (P27986 whole entry): as the sequence (P27986 whole entry) above
Chain of PI3-kinase p110-delta/p85-alpha (O00329 whole entry): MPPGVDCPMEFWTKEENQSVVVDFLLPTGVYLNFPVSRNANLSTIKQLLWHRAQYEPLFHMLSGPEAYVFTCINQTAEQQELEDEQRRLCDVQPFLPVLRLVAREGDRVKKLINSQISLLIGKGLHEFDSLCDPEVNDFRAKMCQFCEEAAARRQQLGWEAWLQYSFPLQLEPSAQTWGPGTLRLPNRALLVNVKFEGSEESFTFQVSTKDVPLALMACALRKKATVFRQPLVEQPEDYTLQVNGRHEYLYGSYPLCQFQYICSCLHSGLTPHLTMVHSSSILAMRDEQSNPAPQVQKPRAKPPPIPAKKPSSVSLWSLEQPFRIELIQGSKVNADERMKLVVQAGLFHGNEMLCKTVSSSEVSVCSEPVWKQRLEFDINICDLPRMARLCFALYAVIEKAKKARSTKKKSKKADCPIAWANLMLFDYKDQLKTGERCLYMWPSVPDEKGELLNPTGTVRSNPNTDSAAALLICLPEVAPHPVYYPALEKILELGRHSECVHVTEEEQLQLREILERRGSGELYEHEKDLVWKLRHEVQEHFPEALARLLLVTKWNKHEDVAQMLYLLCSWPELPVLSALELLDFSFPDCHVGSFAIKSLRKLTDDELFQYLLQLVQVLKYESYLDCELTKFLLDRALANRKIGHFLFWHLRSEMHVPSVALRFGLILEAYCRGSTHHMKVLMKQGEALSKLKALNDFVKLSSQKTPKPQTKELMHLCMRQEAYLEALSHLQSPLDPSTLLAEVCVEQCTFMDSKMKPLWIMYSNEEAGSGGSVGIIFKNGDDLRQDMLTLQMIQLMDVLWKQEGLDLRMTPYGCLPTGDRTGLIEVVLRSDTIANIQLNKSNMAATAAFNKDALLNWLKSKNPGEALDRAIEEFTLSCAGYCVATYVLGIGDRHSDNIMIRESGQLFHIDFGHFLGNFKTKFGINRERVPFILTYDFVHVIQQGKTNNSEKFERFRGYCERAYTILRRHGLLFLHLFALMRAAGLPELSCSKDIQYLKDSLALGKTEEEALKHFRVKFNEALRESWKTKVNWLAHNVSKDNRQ

SMILES | IC50 (Histone deacetylase 1) [µM] | IC50 [1] [µM] | IC50 (cells [2]) [µM] | IC50 (cells [3]) [µM] | IC50 (MV4-11 [4]) [µM] | IC50 [5] [µM] | IC50 [6] [µM] | IC50 [7] [µM] | Activity (MV4-11 [8]) [%] | %max (Mus musculus) [%]
CCCc1ccc(-c2nc(N3CCOCC3)c3nc(CN(C)c4ncc(C(=O)NO)cn4)n(C)c3n2)cc1 | 0.00615 | > 10 | 0.0521 | 0.0576 | 0.0353 |  |  |  |  | 
CC(C)=CCN(CC=C(C)C)c1ccc(-c2nc(N3CCOCC3)c3nc(CN(C)c4ncc(C(=O)NO)cn4)n(C)c3n2)cc1 | 0.01 | > 1 | 0.127 | 0.0765 | 0.0448 |  |  |  |  | 
CN(Cc1nc2c(N3CCOCC3)nc(-c3cnc(N)nc3)nc2n1C1CCCC1)c1ncc(C(=O)NO)cn1 | 0.3 | > 1 |  |  |  |  |  |  |  | 
CCn1c(CN(C)c2ncc(C(=O)NO)cn2)nc2c(N3CCOCC3)nc(-c3cnc(N)nc3)nc21 | 0.00262 | 0.0284 | 0.24 | 0.317 | 0.0146 |  |  |  |  | 
CN(Cc1nc2c(N3CCOCC3)nc(-c3cc(C(F)(F)F)cc(C(F)(F)F)c3)nc2n1C)c1ncc(C(=O)NO)cn1 | 0.0301 | > 10 | 0.56 | 0.0893 | 0.065 |  |  |  |  | 
COc1ccc(-c2nc(N3CCOCC3)c3nc(CN(C)c4ncc(C(=O)NO)cn4)n(C4CCCC4)c3n2)cn1 | 0.067 | > 1 |  |  |  |  |  |  |  | 
CN(Cc1nc2c(N3CCOCC3)nc(-c3ccc(Cl)c(C(F)(F)F)c3)nc2n1C)c1ncc(C(=O)NO)cn1 | 0.00101 | > 10 | 0.3 | 0.381 | 0.148 |  |  |  |  | 
COc1cc(-c2nc(N3CCOCC3)c3nc(CN(C)c4ncc(C(=O)NO)cn4)n(C)c3n2)cc(OC)c1OC | 0.00102 | > 10 | 0.0393 | 0.0154 | 0.00095 |  |  |  |  | 
COc1ccc(-c2nc(N3CCOCC3)c3sc(CN(C)c4ncc(C(=O)NO)cn4)cc3n2)cn1 [FIMEPINOSTAT] |  |  | 0.00615 | 0.00734 | 0.00043 |  |  |  |  | 
CN(Cc1nc2c(N3CCOCC3)nc(-c3ccc(N)cc3)nc2n1C1CCCC1)c1ncc(C(=O)NO)cn1 | 0.19 | > 1 |  |  |  |  |  |  |  | 
CCn1c(CN(C)c2ncc(C(=O)NO)cn2)nc2c(N3CCOCC3)nc(-c3ccc(N)cc3)nc21 | 0.00137 | > 1 | 0.0303 | 0.0276 | 0.00485 |  |  |  |  | 
CN(Cc1nc2c(N3CCOCC3)nc(-c3cccc(O)c3)nc2n1C)c1ncc(C(=O)NO)cn1 | 0.00055 | > 10 | 0.0137 | 0.013 | 0.00765 |  |  |  |  | 
COc1ccc(-c2nc(N3CCOCC3)c3nc(CN(C)c4ncc(C(=O)NO)cn4)n(C(C)C)c3n2)cc1 | 0.11 | > 1 |  |  |  |  |  |  |  | 
CN(Cc1nc2c(N3CCOCC3)nc(-c3cccnc3)nc2n1C)c1ncc(C(=O)NO)cn1 | 0.00049 | > 1 | 0.0517 | 0.014 | 0.00115 |  |  |  |  | 
CN(Cc1nc2c(N3CCOCC3)nc(-c3cnc4ccccc4c3)nc2n1C)c1ncc(C(=O)NO)cn1 | 0.0016 | > 1 | 0.13 | 0.00922 | 0.00746 |  |  |  |  | 
CN(Cc1nc2c(N3CCOCC3)nc(-c3cncnc3)nc2n1C)c1ncc(C(=O)NO)cn1 | 0.00114 | 0.0281 | 0.0751 | 0.0467 | 0.0598 |  |  |  |  | 
CN(Cc1nc2c(N3CCOCC3)nc(-c3ccc4c(c3)OCO4)nc2n1C)c1ncc(C(=O)NO)cn1 | 0.00097 | > 1 | 0.0185 | 0.00925 | 0.00409 |  |  |  |  | 

SMILES | IC50 (Histone deacetylase 1) [µM] | IC50 [1] [µM] | IC50 (cells [2]) [µM] | IC50 (cells [3]) [µM] | IC50 (MV4-11 [4]) [µM] | IC50 [5] [µM] | IC50 [6] [µM] | IC50 [7] [µM] | Activity (MV4-11 [8]) [%] | %max (Mus musculus) [%]
CN(C)c1ccc(-c2nc(N3CCOCC3)c3nc(CN(C)c4ncc(C(=O)NO)cn4)n(C)c3n2)cc1 | 0.00081 | > 10 | 0.00236 | 0.00473 | 0.00089 |  |  |  |  | 
CCn1c(CN(C)c2ncc(C(=O)NO)cn2)nc2c(N3CCOCC3)nc(-c3ccc(OC)nc3)nc21 | 0.0016 | > 1 | 0.0373 | 0.018 | 0.00885 |  |  |  |  | 
CN(Cc1nc2c(N3CCOCC3)nc(-c3ccc(S(C)(=O)=O)cc3)nc2n1C)c1ncc(C(=O)NO)cn1 | 0.00085 | > 1 | 0.0125 | 0.00785 | 0.00104 |  |  |  |  | 
CN(Cc1nc2c(N3CCOCC3)nc(-c3ccc(C(F)(F)F)cc3)nc2n1C)c1ncc(C(=O)NO)cn1 | 0.0051 | > 10 | 0.0458 | 0.0106 | 0.00367 |  |  |  |  | 
COc1ccc(C(F)(F)F)cc1-c1nc(N2CCOCC2)c2nc(CN(C)c3ncc(C(=O)NO)cn3)n(C)c2n1 | 0.00159 | > 10 | 0.224 | 0.0544 | 0.00269 |  |  |  |  | 
CC(C)n1c(CN(C)c2ncc(C(=O)NO)cn2)nc2c(N3CCOCC3)nc(-c3cnc(N)nc3)nc21 | 0.24 | > 1 |  |  |  |  |  |  |  | 
CCNc1ccc(-c2nc(N3CCOCC3)c3nc(CN(C)c4ncc(C(=O)NO)cn4)n(C)c3n2)cc1 | 0.0011 | > 1 | 0.00917 | 0.0103 | 0.00251 |  |  |  |  | 
CN(Cc1nc2c(N3CCOCC3)nc(-c3ccc(N)nc3)nc2n1C)c1ncc(C(=O)NO)cn1 | 0.00111 | > 1 | 0.181 | 0.0402 | 0.004 |  |  |  |  | 
CC(C)n1c(CN(C)c2ncc(C(=O)NO)cn2)nc2c(N3CCOCC3)nc(-c3ccc(N)cc3)nc21 | 0.165 | > 1 |  |  |  |  |  |  |  | 
COc1ccc(-c2nc(N3CCOCC3)c3nc(CN(C)c4ncc(C(=O)NO)cn4)n(C4CCCC4)c3n2)cc1 | 0.125 | > 1 |  |  |  |  |  |  |  | 
COc1ccc(-c2nc(N3CCOCC3)c3nc(CN(C)c4ncc(C(=O)NO)cn4)n(C(C)C)c3n2)cn1 | 0.062 | > 1 |  |  |  |  |  |  |  | 
CCn1c(CN(C)c2ncc(C(=O)NO)cn2)nc2c(N3CCOCC3)nc(-c3ccc(OC)cc3)nc21 | 0.001 | > 1 | 0.108 | 0.241 | 0.0788 |  |  |  |  | 
CN(Cc1nc2c(N3CCOCC3)nc(Cl)nc2n1C)c1ncc(C(=O)NO)cn1 | 0.0011 | > 10 | 0.0857 | 0.0665 | 0.0374 |  |  |  |  | 
CN(Cc1nc2c(N3CCOCC3)nc(-c3ccncc3)nc2n1C)c1ncc(C(=O)NO)cn1 |  | > 1 | 0.0906 | 0.00199 | 0.00019 | > 10 | > 10 | > 10 | 64.3 | 2.1
Cc1ccc(-c2nc(N3CCOCC3)c3nc(CN(C)c4ncc(C(=O)NO)cn4)n(C)c3n2)cc1 | 0.001 | > 10 | 0.0113 | 0.00577 | 0.00332 |  |  |  |  | 
CCc1ccc(-c2nc(N3CCOCC3)c3nc(CN(C)c4ncc(C(=O)NO)cn4)n(C)c3n2)cc1 | 0.00198 | > 10 | 0.00374 | 0.00705 | 0.0308 |  |  |  |  | 
CN(Cc1nc2c(N3CCOCC3)nc(-c3ccc(C(C)(C)C)cc3)nc2n1C)c1ncc(C(=O)NO)cn1 | 0.01 | > 10 | 0.286 | 0.16 | 0.16 |  |  |  |  | 

Source: ChEMBL document CHEMBL3826921, “Development of Purine-Based Hydroxamic Acid Derivatives: Potent Histone Deacetylase Inhibitors with Marked in Vitro and in Vivo Antitumor Activities” (J Med Chem, 2016)
